# Activity calls are given as the source filed them. The rule behind the calls is not given here.
# How the values were obtained:
# Huh-7 = assay: Effect on formation of DENV replication complex in human Huh-7 cells assessed as reduction NS3:NS5 colocalization into nucleus at 50 uM measured after 16 to 24 hrs by DAPI staining based confocal microscopy analysis; type: functional, cell-based; conditions: time 16-24 hrs
# Procedure, shortened: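 DENV-2-infected Huh-7 cells (MOI 0.05) treated at 50 μM, fixed at 8–24 h, stained for NS3/NS5; confocal colocalization by Manders coefficients with Costes P ≥95% as signal; versus untreated control; repeated at least twice.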
# Influenza A virus [1] = assay: (§1) Antiviral activity against Influenza A/California/04/2009H1N1 infected in human A549 cells assessed as reduction in viral protein expression at 20 uM pretreated for 2 hrs followed by staining with anti-Flu antibody observed at 24 hrs post infection by In-cell western assay; type: functional, organism-based
# Influenza A virus [2] = assay: Antiviral activity against Influenza A Puerto Rico/8/34/H1N1 infected in human A549 cells assessed as inhibition of hemagglutinin expression at 20 uM treated post viral infection for 24 hrs followed by infection of fresh cell monolayer of A549 cells with supernatant for 24 hrs by In-cell western assay; type: functional; conditions: A/Puerto Rico/8/1934(H1N1)
# Procedure, shortened: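 A549 cells infected with PR8 H1N1 and given 20 μM compound: 2 h before infection (PRE), 1 h during adsorption (DUR), or 24 h after adsorption (POST); supernatants used to infect fresh monolayers for 24 h; anti-HA in-cell western; RFU as % of untreated infected; 3 replicates from two experiments.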
# [3] = Selectivity index, ratio of CC50 for human Huh-7 cells to IC50 for Zika virus H/PF/2013 infected in pre-seeded Huh-7 cells assessed as inhibition of viral replication incubated for 72 hrs by immunodetection based secondary yield reduction assay; type: toxicity, cell-based; conditions: read-out: Selectivity Index
# Influenza A virus [4] = assay: as §1, with “A virus (A/parrot/Ulster/73(H7N1))” for “A/California/04/2009H1N1”, “treated” for “pretreated”, “24 hrs, pdp viral adsorption” for “2 hrs”; type: functional, organism-based
# [5] = Stability of the compound in presence of 40 mM H2O2 in ethanol measured after 6 days; type: physicochemical; conditions: 144 h; time 6 day
# Influenza A virus [6] = assay: (§2) Antiviral activity against Influenza A Puerto Rico/8/34/H1N1 infected in human A549 cells assessed as reduction in viral protein expression at 20 uM treated for 24 hrs post viral adsorption followed by staining with anti-Flu antibody observed at 24 hrs post infection by In-cell western assay; type: functional, organism-based; conditions: A/Puerto Rico/8/1934(H1N1)
# CDK9/cyclin T1 = CDK9/cyclin T1 (Homo sapiens, UniProt P50750); assay: Inhibition of human full length CDK9/ His-tagged cT1 assessed as residual activity at 5 uM using CDKtide as a substrate in the presence of BSA incubated for 10 mins by scintillation counting analysis relative to control; type: protein-complex assay; conditions: full length CDK9/His-tagged cyclin T1 complex, probe CDKtide, read-out: Activity
# Procedure, shortened: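 Compounds at fixed 5 μM; 10–50 ng kinase, substrate and NP-40/BSA per supplementary table, 10 μL at 30 °C for 10 min in low-binding tubes. Reactions spotted on filter, dried, scintillation counted. Mean ± SD of two independent experiments.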
# [7] = Cytotoxicity against African green monkey Vero E6 cells infected with SARS-COV-2 by celltiter-glo luminescent cell viability assay; type: cell-based, Vero C1008; conditions: chlorocebus sabaeus, Vero E6 cells infected with SARS-COV-2
# Procedure, shortened: (§3)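 Compound-exposed cells assessed by CellTiter-Glo luminescence versus DMSO control; CC50 from dose-response.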
# [8] = Selectivity index, ratio of CC50 for MDCK cells to IC50 for Influenza A Puerto Rico/8/34/H1N1 infected in MDCK cells; type: toxicity, cell-based; conditions: dog, read-out: Selectivity Index
# Procedure, shortened: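 MDCK or A549 cells (2.5 × 10⁵/well) infected with A/Puerto Rico/8/34 H1N1 for 1 h at 37 °C, then washed. Compound (0.5–20 μM) added in 2% FBS medium for 24 h, with DMSO final ≤0.2%. Virus in supernatants read by hemagglutination. CC₅₀ by MTT (2 × 10⁴ cells/well, same concentrations, 24 h, absorbance 570 nm). SI = CC₅₀/IC₅₀.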
# [9] = Cytotoxicity against human Huh-7 cells infected with SARS-COV-2 assessed as reduction in cell viability by celltiter-glo luminescent cell viability assay; type: cell-based; conditions: Huh-7 cells infected with SARS-COV-2; procedure, shortened: as §3
# Influenza A virus [10] = assay: Antiviral activity against Influenza A/California/04/2009H1N1 infected in human A549 cells assessed as reduction in viral protein expression at 20 uM treated for 24 hr post viral adsorption followed by staining with anti-Flu antibody observed at 24 hrs post infection by In-cell western assay; type: functional, organism-based
# Influenza A virus [11] = assay: as §2, with “virus (A/parrot/Ulster/73(H7N1))” for “Puerto Rico/8/34/H1N1”; type: functional, organism-based
# [12] = Selectivity index, ratio of CC50 for human Huh-7 cells infected with SARS-COV-2 to IC50 for SARS-COV 2 infected in human Huh-7; type: toxicity; conditions: read-out: Selectivity Index
# SARS-CoV-2 = assay: Antiviral activity against SARS-COV 2 infected in quadruplicate Vero E6 cells with DYRA supernatant assessed as reduction in viral replication at 0.8 uM; type: functional; conditions: Severe acute respiratory syndrome coronavirus 2, Vero C1008
# Influenza A virus [13] = assay: Antiviral activity against Influenza A Puerto Rico/8/34/H1N1 infected in human A549 cells assessed as inhibition of viral replication after 24 hrs by hemagglutination assay; type: functional, organism-based; conditions: A/Puerto Rico/8/1934(H1N1), A549, 24 h
# [14] = Inhibition of full length ZIKA virus NS5 RNA dependent RNA polymerase incubated for 10 mins by picogreen staining based fluorescent analysis (Rvb= 1+/-0.2 uM)
# dengue virus type 2 [15] = assay: Antiviral activity against Dengue virus serotype 2 New Guinea C infected in pre-seeded Huh-7 cells assessed as inhibition of viral replication incubated for 72 hrs by immunodetection based plaque reduction assay; type: functional, organism-based; conditions: Huh-7, 72 h
# Influenza A virus [16] = assay: Antiviral activity against Influenza A virus (A/parrot/Ulster/73(H7N1)) infected in human A549 cells assessed as reduction in viral protein expression at 20 uM treated for 2 to 6 hrs post infection and measured following infection of MDCK cells with supernatant for 24 hrs by time-of-addition assay; type: functional, organism-based; conditions: time 2-6 hrs
# [17] = Antioxidant activity assessed as inhibition of ABTS radical scavenging activity at 10 uM to 1 mM measured after 10 mins; type: functional
# Procedure, shortened: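 ABTS radical solution diluted in ethanol (1:100) to A734 0.70; 3.0 mL mixed with 30 μL sample in DMSO at 10 μM–1 mM; A734 read after exactly 10 min; ascorbic acid reference; % scavenging = (A0−As)/A0×100.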
# dengue virus type 2 [18] = assay: Antiviral activity against Dengue virus serotype 2 New Guinea C infected in pre-seeded Huh-7 cells assessed as inhibition of viral replication incubated for 72 hrs by immunodetection based secondary yield reduction assay; type: functional, organism-based; conditions: Dengue virus, New Guinea C, Huh-7, 72 h; read-out: IC50
# [19] = Inhibition of full length ZIKV NS5-MTase domain using 7MeGpppAC4 as a substrate incubated for 30 mins by filter binding assay; parameters: species or system Zika virus
# Influenza A virus [20] = assay: Antiviral activity against Influenza A Puerto Rico/8/34/H1N1 infected in human A549 cells assessed as reduction in viral protein expression at 20 uM pretreated for 2 hrs followed by staining with anti-Flu antibody observed at 24 hrs post infection by In-cell western assay; type: functional, organism-based; conditions: A/Puerto Rico/8/1934(H1N1)
# Chain of CDK9/cyclin T1 (O60563 whole entry): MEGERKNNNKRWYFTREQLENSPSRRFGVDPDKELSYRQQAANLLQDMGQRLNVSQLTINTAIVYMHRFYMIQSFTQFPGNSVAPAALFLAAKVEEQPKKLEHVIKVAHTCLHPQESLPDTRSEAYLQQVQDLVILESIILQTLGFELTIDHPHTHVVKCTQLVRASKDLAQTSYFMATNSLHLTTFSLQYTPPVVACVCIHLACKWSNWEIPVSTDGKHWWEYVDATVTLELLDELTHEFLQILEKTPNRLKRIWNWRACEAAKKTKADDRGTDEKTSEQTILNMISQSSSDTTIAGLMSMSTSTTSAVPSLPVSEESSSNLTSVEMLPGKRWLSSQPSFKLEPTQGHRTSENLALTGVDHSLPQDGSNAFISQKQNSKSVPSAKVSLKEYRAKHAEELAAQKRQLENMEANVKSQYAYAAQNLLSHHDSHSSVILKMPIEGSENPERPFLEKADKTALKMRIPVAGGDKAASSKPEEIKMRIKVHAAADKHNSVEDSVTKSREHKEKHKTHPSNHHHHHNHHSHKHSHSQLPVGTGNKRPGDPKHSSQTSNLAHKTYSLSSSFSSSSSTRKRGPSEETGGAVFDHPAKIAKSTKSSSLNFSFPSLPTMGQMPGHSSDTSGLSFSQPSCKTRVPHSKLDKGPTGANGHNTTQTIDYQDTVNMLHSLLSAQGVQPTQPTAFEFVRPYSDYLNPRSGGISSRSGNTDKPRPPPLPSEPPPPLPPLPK
# Chain of CDK9/cyclin T1 (P50750 whole entry): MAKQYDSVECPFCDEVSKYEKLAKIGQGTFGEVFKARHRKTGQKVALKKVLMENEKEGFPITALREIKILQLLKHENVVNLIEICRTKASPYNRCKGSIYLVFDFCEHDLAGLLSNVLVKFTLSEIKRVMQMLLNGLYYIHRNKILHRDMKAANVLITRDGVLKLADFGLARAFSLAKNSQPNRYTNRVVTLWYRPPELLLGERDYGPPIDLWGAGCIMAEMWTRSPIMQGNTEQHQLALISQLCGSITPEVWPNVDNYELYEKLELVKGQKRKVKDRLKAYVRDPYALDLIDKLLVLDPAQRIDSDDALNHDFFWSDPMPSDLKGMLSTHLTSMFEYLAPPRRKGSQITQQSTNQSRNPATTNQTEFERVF
smiles,measurement,setting,value
FC(F)(F)c1cccc(Nc2nc(NCCOc3ccccc3)nc3[nH]cnc23)c1,Activity,Huh-7,Active
same,Activity,Influenza A virus [1],Active
same,inhibition at 20 µM,Influenza A virus [2],50%
same,selectivity ratio at 72 h,[3],182
same,Activity,Influenza A virus [4],Active
same,Stabilty,[5],Unstable
same,Activity,Influenza A virus [6],Active
same,"activity at 10 min, 5 µM",CDK9/cyclin T1,> 98%
same,CC50,[7],200 µM
same,selectivity ratio,[8],14.5
same,CC50,[9],200 µM
same,Activity,Influenza A virus [10],Active
same,Activity,Influenza A virus [11],Active
same,selectivity ratio,[12],74
same,inhibition at 0.8 µM,SARS-CoV-2,83.5%
same,IC50,Influenza A virus [13],9.9 µM
same,IC50,[14],12.8 µM
same,IC50,dengue virus type 2 [15],0.9 µM
same,Activity,Influenza A virus [16],Active
same,Activity,[17],Active
same,IC50,dengue virus type 2 [18],2.6 µM
same,IC50,[19],Not Active
same,Activity,Influenza A virus [20],Active

# From ChEMBL document CHEMBL4842338, “System-oriented optimization of multi-target 2,6-diaminopurine derivatives: Easily accessible broad-spectrum antivirals active against flaviviruses, influenza virus and SARS-CoV-2” (Eur J Med Chem, 2021)
